Broadly, the stoichiometry N is the number of molecules, sites or subunits per partner or assembly.

In one test the target is T1, TbMCP-1 (Trypanosoma brucei, UniProt Q386R0).
T1 sequence (Q386R0 1-503): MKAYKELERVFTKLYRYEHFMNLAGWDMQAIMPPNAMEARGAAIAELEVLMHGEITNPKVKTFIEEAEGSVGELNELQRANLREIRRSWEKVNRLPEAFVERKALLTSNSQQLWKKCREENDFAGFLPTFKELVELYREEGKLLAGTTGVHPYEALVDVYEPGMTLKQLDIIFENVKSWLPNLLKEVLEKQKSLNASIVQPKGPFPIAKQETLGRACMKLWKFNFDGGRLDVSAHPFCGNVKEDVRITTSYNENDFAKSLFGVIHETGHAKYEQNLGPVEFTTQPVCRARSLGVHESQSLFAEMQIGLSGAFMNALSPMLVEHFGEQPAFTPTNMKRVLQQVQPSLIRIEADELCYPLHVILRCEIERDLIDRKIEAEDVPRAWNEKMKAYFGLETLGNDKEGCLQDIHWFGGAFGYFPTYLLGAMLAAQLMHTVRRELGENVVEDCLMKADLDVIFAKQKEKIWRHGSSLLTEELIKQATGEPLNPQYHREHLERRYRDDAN
The experiment in a line: inhibition of FA-Ala-Lys hydrolysis after pre-incubation. The class given is biochemical. The settings on record: read-out: % residual activity at 5 μM. The method, boiled down: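 GST-fused recombinant TbMCP-1 was expressed in E. coli BL21 Codon Plus (DE3), purified on glutathione-agarose and desalted. The enzyme was pre-incubated with test compound (metal chlorides were tested from 1 µM to 1 mM). Activity was then read continuously at 340 nm with 200 µM furyl-acryloyl-Ala-Lys in 100 mM MOPS, pH 7.3, and reported as % residual activity.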

Test [1] concerns the target Trypanosoma brucei M32 metallocarboxypeptidase TbMCP-1, N-terminally GST-tagged recombinant enzyme (Trypanosoma brucei (Lister 427)). The experiment in a line: SEC. On the technique in general: Size exclusion chromatography separates by hydrodynamic size, large species first.

Regarding `N=C(N)NCCSC(CC(=O)O)C(=O)O` (centres unmarked) [GEMSA], the remaining activity at 5 µM at TbMCP-1 was 9.1 ± 1.2%.

For “Trypanosoma brucei M32 metallocarboxypeptidase TbMCP-1, N-terminally GST-tagged recombinant enzyme”, the stoichiometry N in test [1] is 2.

For the origin of these results see publication PMC3383389 (Molecular and Biochemical Parasitology, 2012).
